The values below come from ChEMBL document CHEMBL1155082, “Chemo-enzymatic synthesis of a series of 2,4-syn-functionalized (S)-glutamate analogues: new insight into the structure-activity relation of ionotropic glutamate receptor subtypes 5, 6, and 7” (J Med Chem, 2008).

Experiment [1] concerns the target Glutamate receptor ionotropic, kainate 1 (Rattus norvegicus, UniProt P22756). Kind of experiment: Displacement of [3H]SYM2081 from rat recombinant iGluR5. On the technique in general: In a radioligand displacement assay an active substance lowers the binding of a labelled ligand.
A short description of experiment [2]: Displacement of [3H]AMPA from AMPA receptor in rat synaptosomes. The experiment is classed as subcellular, Brain.
For another experiment, the target named is Glutamate NMDA receptor. Kind of experiment: Displacement of [3H]CGP 39653 from NMDA receptor in rat synaptosomes. It is filed as subcellular, Brain.
Experiment [3] in a line: Displacement of [3H]KA from KA receptor in rat synaptosomes. The experiment is classed as subcellular, Brain.
The target in experiment [4] is Glutamate receptor ionotropic, kainate 2 (Rattus norvegicus, UniProt P42260). Kind of experiment: Displacement of [3H]SYM2081 from rat recombinant iGluR6.
Sequence of Glutamate receptor ionotropic, kainate 2 (P42260 whole entry): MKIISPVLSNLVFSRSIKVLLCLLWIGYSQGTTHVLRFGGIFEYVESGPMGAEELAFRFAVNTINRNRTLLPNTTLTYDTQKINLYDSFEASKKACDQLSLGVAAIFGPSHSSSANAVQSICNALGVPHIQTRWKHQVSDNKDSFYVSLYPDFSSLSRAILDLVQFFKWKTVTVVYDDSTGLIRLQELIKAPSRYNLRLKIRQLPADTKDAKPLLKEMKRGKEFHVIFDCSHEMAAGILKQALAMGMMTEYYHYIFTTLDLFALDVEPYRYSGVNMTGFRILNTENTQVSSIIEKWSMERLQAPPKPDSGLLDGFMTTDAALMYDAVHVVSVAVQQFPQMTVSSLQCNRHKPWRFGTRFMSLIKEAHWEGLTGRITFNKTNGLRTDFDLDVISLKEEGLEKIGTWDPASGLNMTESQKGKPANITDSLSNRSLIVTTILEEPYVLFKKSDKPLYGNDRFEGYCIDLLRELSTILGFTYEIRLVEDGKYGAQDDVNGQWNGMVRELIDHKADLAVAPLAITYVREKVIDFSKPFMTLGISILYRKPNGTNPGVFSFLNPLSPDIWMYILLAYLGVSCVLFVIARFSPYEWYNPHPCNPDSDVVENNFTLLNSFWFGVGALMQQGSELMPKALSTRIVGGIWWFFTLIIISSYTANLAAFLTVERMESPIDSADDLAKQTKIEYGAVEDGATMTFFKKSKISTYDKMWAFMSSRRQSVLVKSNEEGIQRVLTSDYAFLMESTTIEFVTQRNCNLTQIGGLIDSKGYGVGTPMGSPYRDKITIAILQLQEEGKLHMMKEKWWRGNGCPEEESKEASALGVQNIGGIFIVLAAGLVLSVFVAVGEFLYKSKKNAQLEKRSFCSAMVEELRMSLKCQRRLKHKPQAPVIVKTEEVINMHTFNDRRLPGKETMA
In experiment [5] the target is Metabotropic glutamate receptor 5 (Rattus norvegicus, UniProt P31424). The experiment is described as follows: Activity at rat mGluR5 expressed in HEK293 cells assessed as calcium mobilization by FLIPR. It is filed as functional, cell-based. The essentials:
(§1)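 Rat receptor cDNA transiently transfected into HEK293 (Lipofectamine Plus), seeded 24 h later, assayed next day. Cells loaded with 3 µM Fluo-4/0.01% pluronic in HEPES-buffered HBSS pH 7.4 with BSA and 2.5 mM probenecid, 1 h, 37 °C. Glutamate at EC80 or EC10 added with compound. FLIPR read over 3 min at room temperature. Maximum fluorescence change fitted by Hill equation.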
(In general: A change in cytosolic calcium serves as a functional read-out for many receptors and channels.)

Experiment [6] addresses Metabotropic glutamate receptor 4 (Homo sapiens, UniProt Q14833). Kind of experiment: Activity at mGluR4 assessed as calcium mobilization by FLIPR. It is filed as functional.
Experiment [7] has as its target Metabotropic glutamate receptor 3 (Rattus norvegicus, UniProt P31422). The experiment is described as follows: Displacement of [3H][…] from rat mGluR3 expressed in CHO cells by SPA. The experiment is classed as cell-based. The essentials: (§2)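 Membranes from transiently transfected CHO cells harvested 48 h post-transfection, protein by Bradford, stored at -80 °C. SPA binding at 10 µg protein/well in 50 mM Tris-HCl pH 7.0 with 2 mM MgCl2, 2 nM [3H]LY341495 and WGA-SPA beads. Incubated 45 min on ice, then overnight at 4 °C. Nonspecific binding with 10 µM LY341495. Ki by Cheng-Prusoff.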

Experiment [8] addresses T1, Metabotropic glutamate receptor 2 (Rattus norvegicus, UniProt P31421). Kind of experiment: Activity at rat mGluR2 expressed in CHO cells assessed as calcium mobilization by FLIPR. The experiment is classed as functional, cell-based. The essentials: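 Rat mGluR2 cDNA co-transfected 8:2 with C. elegans GR Qi3 chimera cDNA into CHO cells (Lipofectamine Plus, 10 µg DNA/~7×10^6 cells). Fluo-4 loading for 1 h at 37 °C. Stimulation with EC80 or EC10 glutamate plus compound. FLIPR maximum fluorescence change over 3 min at room temperature, baseline-subtracted, fitted by Hill equation.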

The target of experiment [9] is Metabotropic glutamate receptor 1 (Rattus norvegicus, UniProt P23385). Kind of experiment: Activity at rat mGluR1 expressed in HEK293 cells assessed as calcium mobilization by FLIPR. The experiment is classed as functional, cell-based. The essentials:
as §1

Experiment [10] addresses T1, Metabotropic glutamate receptor 2. The experiment is described as follows: Displacement of [3H][…] from rat mGluR2 expressed in CHO cells by SPA. The experiment is classed as cell-based. The essentials:
as §2

In experiment [11] the test system is Escherichia coli. The experiment is described as follows: Activity at Escherichia coli JM103 aspartate aminotransferase. The essentials: (§3)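 E. coli AAT purified from overexpressing JM103 carrying pUC119-aspC. Run at 25 °C in 0.1 M potassium phosphate pH 7.6 with 40 mM Asp, 0.2 mM NADH, 0.1-10 mM ketoacid substrate, 0.05 UI AAT and 2 UI malic dehydrogenase coupling. Rates taken from linear OD decay at 340 nm. Kinetic parameters and standard errors from Hanes-Woolf plot by least squares.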

The subject of experiment [12] is Escherichia coli. Kind of experiment: Activity at Escherichia coli JM103 aspartate aminotransferase relative to alpha-ketoglutarate. The essentials:
as §3

Experiment [13] addresses T2, Glutamate receptor ionotropic, kainate 4 (Rattus norvegicus, UniProt Q01812).
T2 sequence (Q01812 whole entry): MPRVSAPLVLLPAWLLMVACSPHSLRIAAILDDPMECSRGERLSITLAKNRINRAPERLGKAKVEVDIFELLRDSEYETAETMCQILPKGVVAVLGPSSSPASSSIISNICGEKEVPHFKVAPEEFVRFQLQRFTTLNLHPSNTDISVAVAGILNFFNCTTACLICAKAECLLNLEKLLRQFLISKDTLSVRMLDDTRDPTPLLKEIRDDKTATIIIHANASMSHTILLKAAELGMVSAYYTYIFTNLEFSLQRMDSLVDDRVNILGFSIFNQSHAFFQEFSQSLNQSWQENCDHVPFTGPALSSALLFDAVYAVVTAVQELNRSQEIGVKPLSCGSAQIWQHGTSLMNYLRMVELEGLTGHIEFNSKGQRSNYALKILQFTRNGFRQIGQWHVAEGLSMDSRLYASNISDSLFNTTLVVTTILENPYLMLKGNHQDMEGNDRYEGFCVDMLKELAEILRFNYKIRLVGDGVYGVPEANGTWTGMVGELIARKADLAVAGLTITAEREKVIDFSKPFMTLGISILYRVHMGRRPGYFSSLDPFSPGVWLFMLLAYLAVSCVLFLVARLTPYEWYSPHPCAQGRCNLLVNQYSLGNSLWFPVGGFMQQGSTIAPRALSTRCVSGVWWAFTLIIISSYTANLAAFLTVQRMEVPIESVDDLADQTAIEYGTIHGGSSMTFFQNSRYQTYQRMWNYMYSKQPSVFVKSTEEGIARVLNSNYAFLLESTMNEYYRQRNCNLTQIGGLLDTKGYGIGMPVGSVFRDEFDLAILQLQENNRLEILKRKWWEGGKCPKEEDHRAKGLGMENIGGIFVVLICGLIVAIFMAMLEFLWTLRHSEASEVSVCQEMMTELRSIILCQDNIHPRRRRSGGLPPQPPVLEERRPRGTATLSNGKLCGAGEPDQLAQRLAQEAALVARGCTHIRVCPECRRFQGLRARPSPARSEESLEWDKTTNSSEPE
Kind of experiment: Binding affinity to rat cloned KA1 receptor.

A word on the IC50: it is the concentration at which inhibition is half-maximal. Read a high IC50 as weaker potency in that assay. By pIC50 is commonly meant the negative decadic logarithm of the IC50, by convention in mol/L. A high value points to a small IC50. As usually defined, the EC50 is the concentration that produces a half-maximal response. For orientation: Km means the concentration of substrate that gives half-maximal velocity.

Sequence of Metabotropic glutamate receptor 1 (P23385 whole entry): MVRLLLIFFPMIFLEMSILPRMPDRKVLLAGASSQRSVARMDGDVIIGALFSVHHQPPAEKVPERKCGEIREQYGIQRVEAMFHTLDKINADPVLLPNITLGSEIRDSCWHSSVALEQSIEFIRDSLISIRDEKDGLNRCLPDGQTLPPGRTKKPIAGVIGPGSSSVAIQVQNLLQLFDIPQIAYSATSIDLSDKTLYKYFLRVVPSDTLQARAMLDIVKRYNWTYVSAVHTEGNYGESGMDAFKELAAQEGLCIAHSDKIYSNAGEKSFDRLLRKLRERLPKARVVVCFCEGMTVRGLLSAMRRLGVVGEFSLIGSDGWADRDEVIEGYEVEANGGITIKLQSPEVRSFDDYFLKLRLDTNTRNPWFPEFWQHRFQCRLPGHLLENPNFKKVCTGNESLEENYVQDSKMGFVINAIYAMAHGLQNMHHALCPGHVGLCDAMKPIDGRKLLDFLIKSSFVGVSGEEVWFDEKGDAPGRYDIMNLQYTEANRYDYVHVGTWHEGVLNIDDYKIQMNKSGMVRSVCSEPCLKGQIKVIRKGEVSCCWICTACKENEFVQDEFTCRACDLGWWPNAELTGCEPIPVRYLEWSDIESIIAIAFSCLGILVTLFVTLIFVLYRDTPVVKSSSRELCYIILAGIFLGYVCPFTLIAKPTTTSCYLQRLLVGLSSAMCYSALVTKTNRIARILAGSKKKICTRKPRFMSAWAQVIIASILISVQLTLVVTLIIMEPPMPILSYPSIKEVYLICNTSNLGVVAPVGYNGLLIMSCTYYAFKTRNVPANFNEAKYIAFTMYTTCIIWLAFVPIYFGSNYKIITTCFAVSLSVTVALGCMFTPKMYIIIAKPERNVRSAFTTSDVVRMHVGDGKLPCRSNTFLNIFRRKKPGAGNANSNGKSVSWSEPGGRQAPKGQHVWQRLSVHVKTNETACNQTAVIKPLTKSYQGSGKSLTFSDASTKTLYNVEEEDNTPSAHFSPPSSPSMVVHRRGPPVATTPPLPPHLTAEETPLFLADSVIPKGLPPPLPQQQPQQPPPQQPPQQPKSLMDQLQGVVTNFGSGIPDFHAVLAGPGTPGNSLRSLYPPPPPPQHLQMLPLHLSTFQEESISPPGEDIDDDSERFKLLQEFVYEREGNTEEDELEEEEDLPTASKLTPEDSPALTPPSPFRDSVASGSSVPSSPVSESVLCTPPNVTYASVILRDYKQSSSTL
Sequence of Glutamate receptor ionotropic, kainate 1 (P22756 whole entry): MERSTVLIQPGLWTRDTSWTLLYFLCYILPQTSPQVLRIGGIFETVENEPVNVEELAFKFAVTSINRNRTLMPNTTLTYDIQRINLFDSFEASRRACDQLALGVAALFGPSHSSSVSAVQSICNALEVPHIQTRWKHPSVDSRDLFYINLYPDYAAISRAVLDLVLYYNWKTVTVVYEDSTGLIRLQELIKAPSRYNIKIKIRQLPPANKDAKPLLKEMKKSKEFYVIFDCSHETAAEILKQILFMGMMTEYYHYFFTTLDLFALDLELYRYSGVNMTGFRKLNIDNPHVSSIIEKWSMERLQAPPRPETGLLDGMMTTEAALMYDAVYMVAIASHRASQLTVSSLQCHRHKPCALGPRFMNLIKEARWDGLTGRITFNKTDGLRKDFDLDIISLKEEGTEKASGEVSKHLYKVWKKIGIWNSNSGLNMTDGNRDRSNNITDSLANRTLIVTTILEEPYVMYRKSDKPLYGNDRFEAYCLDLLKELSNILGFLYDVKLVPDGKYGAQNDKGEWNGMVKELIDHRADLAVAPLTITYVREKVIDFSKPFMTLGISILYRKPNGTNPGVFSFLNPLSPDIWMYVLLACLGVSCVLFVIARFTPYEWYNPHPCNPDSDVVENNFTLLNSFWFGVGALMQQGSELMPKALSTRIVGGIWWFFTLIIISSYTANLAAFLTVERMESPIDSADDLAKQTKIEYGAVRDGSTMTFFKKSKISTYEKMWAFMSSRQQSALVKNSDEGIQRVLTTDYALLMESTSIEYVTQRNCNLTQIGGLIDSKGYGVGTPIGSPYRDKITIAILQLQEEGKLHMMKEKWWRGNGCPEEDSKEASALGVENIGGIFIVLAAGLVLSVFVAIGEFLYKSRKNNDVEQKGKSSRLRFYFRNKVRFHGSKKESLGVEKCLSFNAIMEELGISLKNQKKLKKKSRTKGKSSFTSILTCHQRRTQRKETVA
T1 sequence (P31421 whole entry): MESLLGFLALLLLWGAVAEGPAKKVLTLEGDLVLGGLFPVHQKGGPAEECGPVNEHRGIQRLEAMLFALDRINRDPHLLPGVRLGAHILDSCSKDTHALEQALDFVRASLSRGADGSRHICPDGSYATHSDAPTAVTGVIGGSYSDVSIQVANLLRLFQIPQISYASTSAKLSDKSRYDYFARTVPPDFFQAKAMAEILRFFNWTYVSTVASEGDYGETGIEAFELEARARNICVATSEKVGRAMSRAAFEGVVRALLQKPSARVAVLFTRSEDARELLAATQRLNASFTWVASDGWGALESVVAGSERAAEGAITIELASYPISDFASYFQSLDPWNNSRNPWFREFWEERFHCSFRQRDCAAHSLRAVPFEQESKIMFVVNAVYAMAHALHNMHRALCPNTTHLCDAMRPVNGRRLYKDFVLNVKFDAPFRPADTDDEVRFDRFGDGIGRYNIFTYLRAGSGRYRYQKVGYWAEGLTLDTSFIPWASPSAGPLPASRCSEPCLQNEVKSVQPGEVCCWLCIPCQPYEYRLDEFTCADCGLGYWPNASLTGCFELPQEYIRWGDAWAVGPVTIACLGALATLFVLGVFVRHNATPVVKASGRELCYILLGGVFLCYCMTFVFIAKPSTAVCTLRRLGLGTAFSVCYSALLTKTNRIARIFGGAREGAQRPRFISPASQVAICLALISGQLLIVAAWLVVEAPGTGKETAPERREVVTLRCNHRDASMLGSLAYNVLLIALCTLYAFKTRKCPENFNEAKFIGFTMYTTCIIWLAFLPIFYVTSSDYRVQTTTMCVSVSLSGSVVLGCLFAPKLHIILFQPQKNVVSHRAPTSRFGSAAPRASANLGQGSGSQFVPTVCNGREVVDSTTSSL
Sequence of Metabotropic glutamate receptor 3 (P31422 whole entry): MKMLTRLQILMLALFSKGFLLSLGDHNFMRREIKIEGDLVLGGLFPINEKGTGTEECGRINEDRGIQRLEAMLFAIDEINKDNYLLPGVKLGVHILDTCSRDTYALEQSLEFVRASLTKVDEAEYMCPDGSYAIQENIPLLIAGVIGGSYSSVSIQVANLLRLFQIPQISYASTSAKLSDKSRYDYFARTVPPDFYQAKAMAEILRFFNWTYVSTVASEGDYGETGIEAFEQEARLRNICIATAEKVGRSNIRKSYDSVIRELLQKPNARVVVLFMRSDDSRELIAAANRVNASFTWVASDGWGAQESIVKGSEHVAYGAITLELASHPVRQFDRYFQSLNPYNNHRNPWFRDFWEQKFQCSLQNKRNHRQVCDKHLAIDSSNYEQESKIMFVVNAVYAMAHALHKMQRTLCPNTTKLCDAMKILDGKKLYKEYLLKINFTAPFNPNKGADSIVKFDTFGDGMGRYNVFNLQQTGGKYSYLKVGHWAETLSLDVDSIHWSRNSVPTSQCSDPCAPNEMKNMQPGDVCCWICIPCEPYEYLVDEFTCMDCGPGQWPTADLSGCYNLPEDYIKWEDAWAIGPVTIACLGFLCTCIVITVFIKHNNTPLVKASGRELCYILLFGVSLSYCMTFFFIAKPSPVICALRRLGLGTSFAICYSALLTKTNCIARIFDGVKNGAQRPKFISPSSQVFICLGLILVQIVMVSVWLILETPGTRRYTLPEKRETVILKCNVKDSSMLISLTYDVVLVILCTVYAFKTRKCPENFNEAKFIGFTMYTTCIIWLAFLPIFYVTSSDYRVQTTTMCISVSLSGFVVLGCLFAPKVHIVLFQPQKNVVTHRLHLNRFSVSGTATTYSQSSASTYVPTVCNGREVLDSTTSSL

In the case of `N[C@@H](Cn1oc(=O)[nH]c1=O)C(=O)O` [QUISQUALATE], the Ki in [1] (read-out: Ki) is 0.171 µM.
`N[C@@H](C[C@@H](COCc1ccccc1)C(=O)O)C(=O)O` showed a half-maximal inhibitory concentration (IC50) in experiment [2] of more than 100 µM. This compound came in with a Ki on Glutamate NMDA receptor of 26 µM. In [3], this compound came in with an IC50 of 12 µM and a pIC50 of 4.93.
For the compound `N[C@@H](C[C@@H](CCC(=O)NCc1ccccc1)C(=O)O)C(=O)O`, the concentration for half-maximal inhibition (IC50) in experiment [2] and in experiment [3] was more than 100 µM throughout. Besides, the Ki was 72 µM at Glutamate NMDA receptor, 0.138 µM in [1] (read-out: Ki) and more than 100 µM in [4] (read-out: Ki).
As to `N[C@@H](C[C@@H](CO)C(=O)O)C(=O)O`, the IC50 is 44 µM in experiment [2] and 0.24 µM in [3]. Besides, the negative-log IC50 (pIC50) worked out at 4.35 in [2] and 6.62 in [3]. The compound also had a Ki on Glutamate NMDA receptor of 15 µM.
With `CNC(=O)CC[C@H](C[C@H](N)C(=O)O)C(=O)O`, the EC50 in experiment [5], in experiment [6], in experiment [8] and in experiment [9] was more than 100 µM each time. The 50% inhibitory concentration (IC50) came to 32 µM in [2] and 29 µM in [3]. Besides, the negative logarithm of the IC50 (pIC50) in experiment [2] was 4.51; in [3], 4.54. Besides, the Ki was more than 100 µM on Glutamate NMDA receptor; more than 1000 µM in [7]; 0.00381 µM in [1] (read-out: Ki); 0.123 µM in experiment [4] (read-out: Ki); 0.12 µM in experiment [4] (read-out: pKi (converted)); more than 1000 µM in experiment [10].
Consider `COC(=O)CCC(CC(=O)C(=O)O)C(=O)O` (racemic), for which the Km in the experiment on Escherichia coli [11] worked out at 610 µM. Also, the kcat in the experiment with Escherichia coli [12] was found to be 33.6%.
As for `O=C(O)C(=O)CC(CO)C(=O)O` (racemic), the Michaelis constant (Km) with Escherichia coli [11] stood at 4700 µM. Also, in the experiment with Escherichia coli [12], the kcat is 1.6%.
As for `COC(=O)CC[C@H](C[C@H](N)C(=O)O)C(=O)O`, the 50% effective concentration (EC50) in experiment [5], in experiment [6], in experiment [8] and in [9] was more than 100 µM each time. Also, the figures for the concentration for half-maximal inhibition (IC50) in experiment [2] and in experiment [3] were 31 µM and 7.9 µM, respectively. Also, the negative logarithm of the IC50 (pIC50) in experiment [2] is reported as 4.51; in experiment [3] it was 5.1. The Ki at Glutamate NMDA receptor was more than 100 µM; in [7], more than 1000 µM; in experiment [1] (read-out: Ki), 0.0428 µM; in experiment [1] (read-out: pKi (converted)), 0.0417 µM; in [4] (read-out: Ki), 6.67 µM; in experiment [4] (read-out: pKi (converted)), 6.17 µM. In experiment [10], this compound registered a Ki of more than 1000 µM.
Turning to `NC(=O)CC[C@H](C[C@H](N)C(=O)O)C(=O)O`, the EC50 in [5], in experiment [6], in [8] and in experiment [9] was more than 100 µM throughout. The IC50 in experiment [2] came to 25 µM; in experiment [3], 16 µM. Moreover, the negative logarithm of the IC50 (pIC50) in experiment [2] is reported as 4.6; in experiment [3], 4.8. For the same compound, the Ki at Glutamate NMDA receptor is more than 100 µM; in experiment [7], more than 1000 µM; in experiment [1] (read-out: Ki), 0.00745 µM; in experiment [4] (read-out: Ki), 9.66 µM; in experiment [10], more than 1000 µM.
As for `CCNC(=O)CC[C@H](C[C@H](N)C(=O)O)C(=O)O`, the EC50 in experiment [5], in [6], in [8] and in experiment [9] was more than 100 µM in each case. The IC50 in experiment [2] worked out at 74 µM; in experiment [3] it was 41 µM. Further, the values for the pIC50 in [2] and in [3] were 4.13 and 4.39, respectively. Moreover, the Ki at Glutamate NMDA receptor was more than 100 µM; in experiment [7], more than 1000 µM; in experiment [1] (read-out: Ki), 0.641 µM; in experiment [4] (read-out: Ki), 10.6 µM; in experiment [4] (read-out: pKi (converted)), 10.2 µM; in experiment [10] it was more than 1000 µM.
For the compound `C[C@H](C[C@H](N)C(=O)O)C(=O)O` [2S,4R-4-METHYLGLUTAMATE], the Ki in experiment [4] (read-out: Ki) is 0.017 µM.
For `C/C(=C\C=C\[C@@H](C)C(=O)O)[C@H]1CN[C@H](C(=O)O)[C@H]1CC(=O)O` [DOMORIC ACID], the Ki in experiment [13] is 0.04 µM; in experiment [1] (read-out: Ki) it was 0.00111 µM; in experiment [1] (read-out: pKi (converted)) it was 0.00107 µM; in experiment [4] (read-out: Ki), 0.00604 µM; in [4] (read-out: pKi (converted)), 0.00575 µM.
As for `C=C(C)[C@H]1CN[C@H](C(=O)O)[C@H]1CC(=O)O` [KAINIC ACID], the Ki in experiment [13] was found to be 0.0047 µM.
In the case of `O=C(O)C(=O)CC(COCc1ccccc1)C(=O)O` (racemic), the Michaelis-Menten constant (Km) in the experiment with Escherichia coli [11] was 90 µM. Besides, in the experiment with Escherichia coli [12], the kcat is 11%.
With `N[C@@H](C[C@@H](CC(=O)O)C(=O)O)C(=O)O`, the values for the IC50 in experiment [2] and in experiment [3] were more than 100 µM and 39 µM, respectively. The Ki on Glutamate NMDA receptor is more than 100 µM. For the same compound, the negative-log IC50 (pIC50) in experiment [3] is 4.41.
As for `O=C(O)CC(CC(=O)C(=O)O)C(=O)O` (racemic), in the experiment on Escherichia coli [11], the Km is 30100 µM. Moreover, in the experiment on Escherichia coli [12], the kcat was 1.1%.
For `N[C@@H](C[C@@H](CCC(=O)O)C(=O)O)C(=O)O`, the half-maximal inhibitory concentration (IC50) in experiment [2] and in experiment [3] was more than 100 µM in each case. The Ki at Glutamate NMDA receptor is 52 µM.
Take `COC(=O)CC(CC(=O)C(=O)O)C(=O)O` (racemic): the Km in the experiment on Escherichia coli [11] amounted to 1800 µM. In addition, the kcat in the experiment with Escherichia coli [12] came to 41%.
